Experiment [1] deals with T1, Adrenergic receptor alpha-2 (Rattus norvegicus, UniProt P22086+P19328+P22909).
T1 sequence (P22086 whole entry): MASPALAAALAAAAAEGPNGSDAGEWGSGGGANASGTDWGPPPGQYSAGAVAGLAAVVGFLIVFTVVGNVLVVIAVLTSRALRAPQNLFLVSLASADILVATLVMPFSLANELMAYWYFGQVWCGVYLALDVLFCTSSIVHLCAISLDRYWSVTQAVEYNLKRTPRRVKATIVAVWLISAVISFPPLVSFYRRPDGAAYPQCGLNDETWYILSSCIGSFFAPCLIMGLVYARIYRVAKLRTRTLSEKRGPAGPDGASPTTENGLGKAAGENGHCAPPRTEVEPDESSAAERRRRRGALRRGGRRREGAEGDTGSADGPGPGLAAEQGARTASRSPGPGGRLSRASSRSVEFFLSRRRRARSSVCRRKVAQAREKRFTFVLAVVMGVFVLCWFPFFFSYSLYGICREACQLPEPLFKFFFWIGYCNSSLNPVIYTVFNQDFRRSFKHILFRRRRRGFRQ
T1 sequence (P19328 whole entry): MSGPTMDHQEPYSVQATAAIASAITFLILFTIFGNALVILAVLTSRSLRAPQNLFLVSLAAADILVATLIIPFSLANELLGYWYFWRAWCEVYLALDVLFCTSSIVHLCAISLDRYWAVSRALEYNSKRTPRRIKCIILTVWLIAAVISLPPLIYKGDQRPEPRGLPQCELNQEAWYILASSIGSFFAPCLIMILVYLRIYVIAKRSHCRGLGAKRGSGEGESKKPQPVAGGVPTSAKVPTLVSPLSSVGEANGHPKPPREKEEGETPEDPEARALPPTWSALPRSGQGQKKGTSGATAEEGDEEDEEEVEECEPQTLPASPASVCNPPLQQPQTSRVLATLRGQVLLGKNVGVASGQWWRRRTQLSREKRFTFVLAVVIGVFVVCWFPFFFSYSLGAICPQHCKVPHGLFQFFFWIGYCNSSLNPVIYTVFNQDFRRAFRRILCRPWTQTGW
T1 sequence (P22909 whole entry): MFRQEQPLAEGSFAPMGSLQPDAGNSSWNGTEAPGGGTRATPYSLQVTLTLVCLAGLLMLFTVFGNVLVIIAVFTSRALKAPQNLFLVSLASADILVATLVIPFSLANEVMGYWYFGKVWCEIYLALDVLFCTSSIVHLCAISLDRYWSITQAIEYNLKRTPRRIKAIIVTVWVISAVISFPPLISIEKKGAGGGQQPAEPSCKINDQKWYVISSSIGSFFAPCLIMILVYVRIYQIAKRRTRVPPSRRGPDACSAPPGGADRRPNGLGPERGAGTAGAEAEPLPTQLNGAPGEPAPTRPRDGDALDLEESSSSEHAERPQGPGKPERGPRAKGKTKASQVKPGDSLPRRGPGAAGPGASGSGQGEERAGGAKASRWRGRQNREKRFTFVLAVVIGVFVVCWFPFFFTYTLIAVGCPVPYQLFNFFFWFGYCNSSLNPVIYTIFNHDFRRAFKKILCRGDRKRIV
Briefly: Binding affinity to alpha-2 adrenergic receptor determined by measurement of [3H]yohimbine displacement from rat cortical membrane.

The target in experiment [2] is T2, Adrenergic receptor alpha-2 (Rattus norvegicus) (UniProt P22086+P19328+P22909).
The target in experiment [3] is T2, Adrenergic receptor alpha-2 (Rattus norvegicus). This is another data set of the same source.
In experiment [4] the target is T3, Adrenergic receptor alpha-1 (Rattus norvegicus, UniProt P15823+P23944+P43140).
T3 sequence (P15823 whole entry): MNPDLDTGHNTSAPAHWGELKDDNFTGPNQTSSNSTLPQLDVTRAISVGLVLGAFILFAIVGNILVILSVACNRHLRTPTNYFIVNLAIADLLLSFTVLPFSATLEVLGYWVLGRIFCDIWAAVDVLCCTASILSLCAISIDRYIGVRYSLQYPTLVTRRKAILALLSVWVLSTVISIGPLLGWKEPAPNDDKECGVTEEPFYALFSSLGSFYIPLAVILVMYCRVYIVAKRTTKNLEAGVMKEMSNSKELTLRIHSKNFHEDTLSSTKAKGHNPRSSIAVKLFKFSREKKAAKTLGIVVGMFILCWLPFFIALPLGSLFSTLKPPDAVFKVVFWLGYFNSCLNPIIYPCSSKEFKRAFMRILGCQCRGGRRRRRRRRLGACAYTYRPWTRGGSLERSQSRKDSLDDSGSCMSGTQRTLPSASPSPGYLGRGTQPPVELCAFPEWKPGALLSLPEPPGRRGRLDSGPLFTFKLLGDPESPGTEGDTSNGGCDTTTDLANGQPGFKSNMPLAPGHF
T3 sequence (P23944 whole entry): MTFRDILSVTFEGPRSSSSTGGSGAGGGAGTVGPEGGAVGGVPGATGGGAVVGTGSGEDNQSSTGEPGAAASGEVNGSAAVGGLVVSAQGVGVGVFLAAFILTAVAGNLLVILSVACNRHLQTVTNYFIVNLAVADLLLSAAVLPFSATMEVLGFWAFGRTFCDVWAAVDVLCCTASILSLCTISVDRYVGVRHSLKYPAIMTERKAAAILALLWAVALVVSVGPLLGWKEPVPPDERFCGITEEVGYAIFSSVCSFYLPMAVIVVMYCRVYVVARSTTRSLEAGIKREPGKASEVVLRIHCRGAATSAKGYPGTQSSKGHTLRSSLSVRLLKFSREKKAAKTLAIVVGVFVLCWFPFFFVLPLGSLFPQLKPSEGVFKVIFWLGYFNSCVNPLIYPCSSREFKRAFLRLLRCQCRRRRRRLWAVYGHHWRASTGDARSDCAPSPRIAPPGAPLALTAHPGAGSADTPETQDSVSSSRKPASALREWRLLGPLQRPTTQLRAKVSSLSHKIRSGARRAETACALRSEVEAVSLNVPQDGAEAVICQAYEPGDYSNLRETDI
T3 sequence (P43140 whole entry): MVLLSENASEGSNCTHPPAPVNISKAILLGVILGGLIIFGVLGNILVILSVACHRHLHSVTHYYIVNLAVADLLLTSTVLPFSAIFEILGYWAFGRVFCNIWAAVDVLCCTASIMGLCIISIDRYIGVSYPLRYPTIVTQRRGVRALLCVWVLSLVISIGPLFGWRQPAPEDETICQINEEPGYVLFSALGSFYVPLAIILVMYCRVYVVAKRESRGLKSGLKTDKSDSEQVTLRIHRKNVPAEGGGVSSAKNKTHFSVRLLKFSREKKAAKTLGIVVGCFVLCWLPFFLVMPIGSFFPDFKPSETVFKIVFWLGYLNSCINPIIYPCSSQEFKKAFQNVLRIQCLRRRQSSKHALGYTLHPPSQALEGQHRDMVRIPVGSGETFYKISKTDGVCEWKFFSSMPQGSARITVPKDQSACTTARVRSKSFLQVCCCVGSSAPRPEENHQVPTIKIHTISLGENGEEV
Kind of experiment: Binding affinity to alpha-1 adrenergic receptor determined by measurement of [3H]prazosin displacement from rat cortical membrane. The method, boiled down: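 Male Sprague-Dawley rat (150-200 g) cerebral cortex membranes, washed in 50 mM Tris-HCl/0.5 mM EDTA pH 7.4. 250 µg membrane protein incubated with 0.5 nM [3H]prazosin for 30 min at 25 °C in a 0.5 mL volume. Nonspecific binding defined by 10 µM phentolamine. IC50 estimated graphically; Ki calculated by Cheng-Prusoff.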

Experimental findings from ChEMBL document CHEMBL1125249, “Structure-affinity relationships of 12-sulfonyl derivatives of 5,8,8a,9,10,11,12,12a,13,13a-decahydro-6H-isoquino[2,1-g][1 ,6] naphthyridines at alpha-adrenoceptors” (J Med Chem, 1991) are described below.

In the case of `COc1cc2c(cc1OC)[C@@H]1C[C@H]3[C@H](CCCN3S(C)(=O)=O)CN1CC2`, the “Log Ki” value in experiment [1] is recorded as -8.01; in experiment [4] it was -4.46. For the same compound, the ID50 in experiment [2] amounted to 0.38 mg/kg; in experiment [3], 1.6 mg/kg.
In the case of `CC(C)CS(=O)(=O)N1CCC[C@@H]2CN3CCc4cc5c(cc4[C@@H]3C[C@@H]21)OCO5`, the “Log Ki” value in experiment [1] is -8.17; in experiment [4], -5.04. The ID50 is 0.062 mg/kg in experiment [2] and 0.44 mg/kg in experiment [3].
As to `O=S(=O)(CCO)N1CCC[C@@H]2CN3CCc4ccccc4[C@@H]3C[C@@H]21`, the results for the “Log Ki” value in experiment [1] and in experiment [4] were -8.16 and -4.89, respectively. Moreover, the ID50 in experiment [2] is 0.046 mg/kg; in experiment [3] it was 1.34 mg/kg.
The matching figures for `COCCS(=O)(=O)N1CCC[C@@H]2CN3CCc4ccccc4[C@@H]3C[C@@H]21`: -8.63, -5.13, 0.062 mg/kg and 0.24 mg/kg.
Turning to `CS(=O)(=O)N1CCC[C@@H]2CN3CCc4cc5c(cc4[C@@H]3C[C@@H]21)OCCO5`, the “Log Ki” value in experiment [1] is -8.8; in experiment [4], -5.02. For the same compound, the results for the ID50 in experiment [2] and in experiment [3] were 0.13 mg/kg and 1.4 mg/kg, respectively.
For `CCCCS(=O)(=O)N1CCC[C@H]2CN3CCc4ccccc4[C@@H]3C[C@@H]21`, the “Log Ki” value in experiment [1] is given as -7.42; in experiment [4], -5.3.
Turning to `COC(=O)[C@@H]1[C@H]2C[C@H]3c4[nH]c5ccccc5c4CCN3C[C@@H]2CC[C@@H]1O`, the figures for the ID50 in experiment [2] and in experiment [3] were 0.185 mg/kg and 2.8 mg/kg, respectively.
Consider `CN1C[C@@H]2CCCN(S(C)(=O)=O)[C@@H]2C[C@H]1c1ccc2c(c1)OCO2`, for which the “Log Ki” value in experiment [1] is reported as -6.13; in experiment [4] it was -5.55.
For the compound `Nc1ccc(S(=O)(=O)N2CCC[C@@H]3CN4CCc5ccccc5[C@@H]4C[C@@H]32)cc1`, the “Log Ki” value is -8.66 in experiment [1] and -5.33 in experiment [4].
The matching figures for `CS(=O)(=O)N1CCC[C@@H]2CN3CCc4c([nH]c5ccccc45)[C@@H]3C[C@@H]21`: -7.78 and -4.8.
`CN1C[C@H]2CCCN(S(C)(=O)=O)[C@H]2C[C@H]1c1ccc2c(c1)OCO2`: the entries for the “Log Ki” value in experiment [1] and in experiment [4] were -5.38 and -4.82, respectively.
`COCCS(=O)(=O)N1CCC[C@@H]2CN3CCc4cc(OC)ccc4[C@@H]3C[C@@H]21`: the entries for the “Log Ki” value in experiment [1] and in experiment [4] were -9.22 and -5.03, respectively. Further, the ID50 in experiment [2] worked out at 0.09 mg/kg; in experiment [3], 0.3 mg/kg.
As for `CS(=O)(=O)N1CCC[C@H]2CN3CCc4cc5c(cc4[C@@H]3C[C@@H]21)OCO5`, the results for the “Log Ki” value in experiment [1] and in experiment [4] were -7.56 and -5.65, respectively.
`CS(=O)(=O)N1CCC[C@@H]2CN3CCc4ccc(F)cc4[C@@H]3C[C@@H]21`: the “Log Ki” value in experiment [1] is reported as -8.04; in experiment [4], -5.21.
As to `CS(=O)(=O)N1CCC[C@H]2CN3CCc4cc5c(cc4[C@@H]3C[C@H]21)OCO5`, the “Log Ki” value in experiment [1] was -7.24; in experiment [4] it was -5.95.
`COc1ccc2c(c1)CCN1C[C@@H]3CCCN(S(C)(=O)=O)[C@H]3C[C@@H]21`: the “Log Ki” value in experiment [1] is recorded as -7.84; in experiment [4], -5.2.
As to `CS(=O)(=O)N1CCC[C@@H]2CN3CCc4ccccc4[C@@H]3C[C@@H]21`, the figures for the “Log Ki” value in experiment [1] and in experiment [4] were -8.77 and -5.26, respectively. For the same compound, the ID50 in experiment [2] was determined as 0.0125 mg/kg; in experiment [3], 1.2 mg/kg.
For `CCCCS(=O)(=O)N1CCC[C@H]2CN3CCc4ccccc4[C@@H]3C[C@H]21`, the “Log Ki” value in experiment [1] is reported as -5.82; in experiment [4], -5.76.
Regarding `COc1cc2c(cc1OC)[C@@H]1C[C@H]3[C@H](CCCN3S(=O)(=O)CC(C)C)CN1CC2`, the “Log Ki” value in experiment [1] is recorded as -8.1; in experiment [4], -4.46.
`CS(=O)(=O)N1CC[C@@H]2CN3CCc4ccccc4[C@@H]3C[C@@H]2C1`: the “Log Ki” value in experiment [1] is given as -7.54; in experiment [4], -5.8.
As to `COc1ccc2c(c1)CCN1C[C@H]3CCCN(S(=O)(=O)N(C)C)[C@H]3C[C@@H]21`, the “Log Ki” value is -8.66 in experiment [1] and -5.25 in experiment [4].
The matching figures for `COc1ccc(OC)c2c1CCN1C[C@H]3CCCN(S(C)(=O)=O)[C@H]3C[C@@H]21`: -7.37 and -5.63.
The matching figures for `COc1cccc2c1[C@@H]1C[C@H]3[C@H](CCCN3S(C)(=O)=O)CN1CC2`: -8.65 and -5.48.
The matching figures for `COc1ccc2c(c1)CCN1C[C@H]3CCCN(S(=O)(=O)CCl)[C@@H]3C[C@@H]21`: -8.95 and -5.13.
Turning to `COc1ccc2c(c1)CCN1C[C@H]3CCCN(S(=O)(=O)Cc4ccccc4)[C@@H]3C[C@@H]21`, the “Log Ki” value is given as -8.82 in experiment [1] and -5.13 in experiment [4].
